Consider 54 compounds from ChEMBL document CHEMBL1154598, “7-Hydroxy-benzopyran-4-one derivatives: a novel pharmacophore of peroxisome proliferator-activated receptor alpha and -gamma (PPARalpha and gamma) dual agonists” (J Med Chem, 2009).

Calls of active or inactive are those of the source. The calls are words filed in the database; no cut-off is given here. Where only a bound is given, the exact number is not on record here.

In general, EC50 refers to the concentration that produces a half-maximal response.

In series [1] the target is T1, Peroxisome proliferator-activated receptor gamma (Homo sapiens) (UniProt P37231).
T1 sequence (whole entry): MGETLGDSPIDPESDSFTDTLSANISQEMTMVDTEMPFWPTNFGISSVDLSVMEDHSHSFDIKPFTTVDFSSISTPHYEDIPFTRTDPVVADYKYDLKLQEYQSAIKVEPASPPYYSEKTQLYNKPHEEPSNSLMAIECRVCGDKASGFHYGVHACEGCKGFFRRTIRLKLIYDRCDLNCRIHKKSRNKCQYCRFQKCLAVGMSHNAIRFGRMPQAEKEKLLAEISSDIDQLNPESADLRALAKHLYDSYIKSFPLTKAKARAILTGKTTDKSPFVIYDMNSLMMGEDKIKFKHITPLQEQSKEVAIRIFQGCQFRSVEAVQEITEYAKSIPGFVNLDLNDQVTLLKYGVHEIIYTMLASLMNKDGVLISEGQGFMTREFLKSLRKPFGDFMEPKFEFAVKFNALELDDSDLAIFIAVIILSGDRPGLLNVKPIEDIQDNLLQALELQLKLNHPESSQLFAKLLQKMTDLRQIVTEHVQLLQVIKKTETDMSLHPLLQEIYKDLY
The series is described as follows: Agonist activity at human PPARgamma expressed in HEK293 cells co-transfected with PPRE assessed as beta-galactosidase signal at 25 uM after 48 hrs by reporter gene assay relative to control. In kind it is functional, cell-based. Put shortly: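 HEK293 cells were transfected with FuGENE 6 using a PPRE-luciferase reporter, pSG5-hPPARγ1 and a β-galactosidase control plasmid. After 24 h they were replated at 5 × 10⁴ cells/well, attached overnight, then treated for 48 h with 0.1% DMSO as vehicle. Luciferase was read, normalized to the β-gal signal and reported as fold activation over vehicle. Mean of two experiments in triplicate.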

For series [2], the target named is T2, Peroxisome proliferator-activated receptor alpha (Homo sapiens) (UniProt Q07869).
T2 sequence (whole entry): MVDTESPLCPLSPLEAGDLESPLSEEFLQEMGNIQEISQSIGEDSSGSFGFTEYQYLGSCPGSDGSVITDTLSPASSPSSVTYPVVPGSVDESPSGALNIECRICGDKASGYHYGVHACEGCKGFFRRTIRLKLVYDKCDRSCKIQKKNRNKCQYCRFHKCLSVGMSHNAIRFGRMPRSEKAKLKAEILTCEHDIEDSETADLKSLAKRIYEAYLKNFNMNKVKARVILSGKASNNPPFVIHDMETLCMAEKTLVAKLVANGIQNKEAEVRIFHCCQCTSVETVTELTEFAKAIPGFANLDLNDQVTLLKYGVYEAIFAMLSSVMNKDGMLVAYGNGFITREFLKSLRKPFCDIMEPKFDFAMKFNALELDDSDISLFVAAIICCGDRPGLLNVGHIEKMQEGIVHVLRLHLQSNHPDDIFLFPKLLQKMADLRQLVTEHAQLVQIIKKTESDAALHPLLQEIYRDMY
The series is described as follows: Agonist activity at human PPARalpha expressed in HEK293 cells co-transfected with PPRE assessed as beta-galactosidase signal at 25 uM after 48 hrs by reporter gene assay relative to control. The class given is functional, cell-based. An outline of the steps:
(§1)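 Human PPARα transactivation in HEK293 cells grown in DMEM/F-12 with 10% heat-inactivated FBS. Cells were transfected with FuGENE 6 using a PPRE-luciferase reporter, pBI-G-hPPARα and a β-galactosidase control plasmid. After 24 h they were replated at 5 × 10⁴ cells/well, attached overnight, then dosed for 48 h with 0.1% DMSO as vehicle. Luciferase was normalized to β-gal and expressed as fold over vehicle. Two experiments, each in triplicate.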

For series [3], the target named is T2, Peroxisome proliferator-activated receptor alpha (Homo sapiens). The series is described as follows: Agonist activity at human PPARalpha expressed in HEK293 cells co-transfected with PPRE assessed as beta-galactosidase signal at 40 uM after 48 hrs by reporter gene assay relative to control. The class given is functional, cell-based. An outline of the steps:
as §1

Series [4] is described as follows: Cytotoxicity against HEK293 cells assessed as viable cells at 100 uM after 48 hrs by aqueous one solution cell proliferation assay relative to control. In kind it is cell-based. The settings on record: human, read-out: Activity. Put shortly:
(§2)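 HEK293 cells were seeded overnight, then exposed to 0–100 μM compound for 48 h at 37 °C in 5% CO₂. MTS reagent was added for a further 2 h and absorbance read at 490 nm. Viability is given as % relative to DMSO vehicle control. Two experiments, each in quadruplicate.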

In series [5] the target is T3, Peroxisome proliferator-activated receptor alpha (Homo sapiens, UniProt Q07869).
T3 sequence (Q07869 whole entry): T2 sequence (whole entry)
The series is described as follows: Agonist activity at human PPARalpha assessed as luciferase activity by transactivation assay. The class given is functional.

In series [6] the target is T4, Peroxisome proliferator-activated receptor gamma (Homo sapiens, UniProt P37231).
T4 sequence (P37231 whole entry): T1 sequence (whole entry)
The series is described as follows: Agonist activity at human PPARgamma assessed as luciferase activity by transactivation assay. In kind it is functional. An outline of the steps:
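Transiently transfected HEK293 (PPRE-luciferase reporter plus pSG5-hPPARγ1 and β-gal control), compound exposure 48 h. EC50 is the ligand concentration giving half-maximal fold induction of β-gal-normalized luciferase, fitted by nonlinear regression. Means of three experiments.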

Series [7] can be described thus: Cytotoxicity against HEK293 cells assessed as viable cells at 50 uM after 48 hrs by aqueous one solution cell proliferation assay relative to control. The conditions noted are these: human, read-out: Activity. The class given is cell-based. Put shortly: as §2

Turning to `CCc1cc2c(=O)c(-c3ccc4c(c3)OCO4)c(C)oc2cc1OCC(=O)O`, the fold change (FC) in series [1] stood at 2.3.
With `O=C1C[C@@H](c2ccc(O)cc2)Oc2cc(O)cc(O)c21`, the fold change (FC) in series [2] amounted to 1.2; in series [3] it was 1.7; in series [1], 1.7.
For the compound `CCc1cc2c(=O)c(-c3ccc4c(c3)OCO4)c(C)oc2cc1O`, the fold change (FC) in series [1] is 5.3.
Take `O=c1cc(-c2cccc(O)c2)oc2cc(O)ccc12`: the fold change (FC) in series [2] was found to be 8.2; in series [3], 14.8; in series [1], 6.3.
In the case of `COc1ccc(-c2cc(=O)c3c(O)cc(O)cc3o2)cc1O`, the fold change (FC) is 2.8 in series [2], 3.8 in series [3] and 7.3 in series [1].
As to `CN(CCOc1ccc(C[C@H](Nc2ccccc2C(=O)c2ccccc2)C(=O)O)cc1)c1ccccn1`, in series [4], the viability at 48 h, 100 µM was 33%.
Regarding `COc1cc(-c2cc(=O)c3c(O)cc(O)cc3o2)ccc1O`, the fold change (FC) in series [2] turned out to be 1.1; in series [3] it was 1.3; in series [1], 2.2.
In the case of `O=c1cc(-c2ccc(O)cc2)oc2cc(O)ccc12`, the fold change (FC) in series [2] stood at 1.5; in series [3], 2.6; in series [1] it was 5.
For `O=c1cc(-c2ccccc2O)oc2cc(O)ccc12`, in that order: 3.6, 4.9 and 6.8.
For the compound `Oc1ccc(-c2n[nH]c(C(F)(F)F)c2-c2ccc(F)cc2)c(O)c1`, the fold change (FC) in series [1] was 3.9.
For `COc1ccc(-c2cc(=O)c3c(O)cc(O)cc3o2)cc1`, the fold change (FC) is 2.3 in series [2], 5.2 in series [3] and 7.7 in series [1].
Regarding `COc1c(F)cc(F)cc1-c1coc2cc(O)ccc2c1=O`, the fold change (FC) in series [1] is 7.5.
Turning to `O=c1c(-c2cccc(OCc3ccccc3)c2)coc2cc(O)ccc12`, in series [1], the result was inactive.
As to `COc1ccc(-c2oc3cc(O)ccc3c(=O)c2O)cc1OC`, in series [1], the fold change (FC) was found to be 2.4.
`O=c1c(-c2cccc(OC(F)(F)F)c2)coc2cc(O)ccc12`: the fold change (FC) in series [1] amounted to 2.1.
Regarding `COc1ccc(-c2c(-c3ccc(O)cc3O)n[nH]c2C)cc1`, in series [1], the fold change (FC) is 2.2.
On to `CN(CCOc1ccc(CC2SC(=O)NC2=O)cc1)c1ccccn1` (stereo unspecified) [ROSIGLITAZONE], for which the viability at 48 h, 100 µM in series [4] came to 46%.
Consider `COc1ccccc1/C=C/C(=O)c1ccc(O)cc1O`, for which the fold change (FC) in series [1] turned out to be 1.1.
For `COc1ccc(-c2coc3cc(O)ccc3c2=O)cc1`, the fold change (FC) was found to be 7.5 in series [2], 7.8 in series [3] and 12.8 in series [1].
`COc1ccccc1-c1coc2cc(O)ccc2c1=O`: the fold change (FC) in series [1] is 1.6.
As for `O=c1cc(-c2ccc(O)cc2)oc2ccc(O)cc12`, the fold change (FC) was 2.6 in series [2], 3.5 in series [3] and 5 in series [1].
For `O=c1c(-c2ccc(O)cc2)coc2cc(O)c(O)cc12`, the fold change (FC) in series [2] is 1.8; in series [3], 4; in series [1] it was 4.4.
In the case of `COc1cc(-c2coc3cc(OC4CCCCO4)ccc3c2=O)cc(OC)c1OC` (stereo unspecified), the fold change (FC) in series [1] was found to be 2.3.
For the compound `COc1cc(-c2coc3cc(O)ccc3c2=O)cc(OC)c1OC`, in series [1], the outcome was inactive.
Consider `O=c1c(-c2cc(F)c(F)c(F)c2)coc2cc(O)ccc12`, for which the fold change (FC) in series [1] was determined as 1.4.
With `O=c1c(-c2ccc3c(c2)OCCO3)coc2cc(OC3CCCCO3)ccc12` (stereo unspecified), the results for the fold change (FC) in series [2], in series [3] and in series [1] were 2.5, 3.3 and 2, respectively.
Take `COc1ccc2c(=O)c(-c3ccc4c(c3)OCO4)coc2c1`: the figures for the fold change (FC) in series [2], in series [3] and in series [1] were 2.2, 2.4 and 25.2, respectively.
As to `COc1cccc(/C=C/C(=O)c2ccc(O)cc2O)c1`, the fold change (FC) in series [1] is 2.1.
In the case of `O=c1cc(-c2ccc(O)c(O)c2)oc2ccccc12`, the values for the fold change (FC) in series [2], in series [3] and in series [1] were 2.8, 7.7 and 5, respectively.
As for `Oc1ccc(-c2n[nH]cc2-c2ccc3c(c2)OCO3)c(O)c1`, the outcome in series [1] was inactive.
Regarding `O=c1c(-c2ccc(O)c(O)c2)coc2cc(O)ccc12`, the fold change (FC) in series [1] was 7.5.
Still for that read-out and setting: under `COc1cc(-c2oc3cc(O)cc(O)c3c(=O)c2O)cc(OC)c1O` stands 1.2; under `O=c1c(-c2ccc(Cl)cc2)coc2cc(O)ccc12`, 2.6.
Turning to `O=c1cc(-c2ccc(O)cc2)oc2cccc(O)c12`, the figures for the fold change (FC) in series [2], in series [3] and in series [1] were 2.4, 3.7 and 8.9, respectively.
For the compound `COc1ccc(/C=C/C(=O)c2ccc(O)cc2O)cc1OC`, the fold change (FC) in series [1] was 3.5.
Consider `O=c1c(-c2ccc(O)cc2)coc2cc(O)ccc12`, for which the fold change (FC) turned out to be 6.2 in series [2], 13.4 in series [3] and 9.6 in series [1].
For the compound `O=c1c(-c2ccc(C(F)(F)F)cc2)coc2cc(O)ccc12`, in series [1], the fold change (FC) came out at 4.4.
Still for that read-out and setting: under `O=c1c(-c2cccc(F)c2)coc2cc(O)ccc12` stands 4.1.
Same read-out and setting: as for `Oc1ccc(-c2n[nH]cc2-c2ccc(F)cc2)c(O)c1`, the figure is 1.7.
Regarding `O=c1c(-c2ccc(F)cc2)coc2cc(O)ccc12`, the concentration for a half-maximal effect (EC50) in series [5] amounted to 33.1 µM; in series [6] it was 15.4 µM. Moreover, the results for the fold change (FC) in series [2], in series [3] and in series [1] were 8.6, 28.7 and 148, respectively. Moreover, the viability at 48 h, 50 µM in series [7] was greater than 67%.
Turning to `CCc1cc2c(=O)c(-c3ccc4c(c3)OCO4)coc2cc1O`, in series [1], the fold change (FC) worked out at 12.7.
On to `O=c1c(O)c(-c2ccc(O)c(O)c2)oc2cc(O)cc(O)c12`, for which the fold change (FC) in series [1] turned out to be 1.3.
`Cc1[nH]nc(-c2ccc(O)cc2O)c1-c1ccc(F)cc1`: the fold change (FC) in series [1] turned out to be 5.3.
Turning to `O=C(/C=C/c1ccc(O)cc1)c1ccc(O)cc1O`, the fold change (FC) in series [1] was determined as 1.3.
As for `COc1ccc(-c2coc3cc(O)ccc3c2=O)cc1OC`, the fold change (FC) in series [1] came out at 10.5.
Turning to `O=c1c(-c2ccc(F)cc2F)coc2cc(O)ccc12`, the fold change (FC) in series [1] was determined as 13.8.
As to `CCc1cc2c(=O)c(-c3ccc4c(c3)OCO4)c(C(F)(F)F)oc2cc1O`, in series [1], the outcome was inactive.
Turning to `COc1ccc(/C=C/C(=O)c2ccc(O)cc2O)cc1`, the fold change (FC) in series [1] was determined as 2.6.
On to `COc1ccc(-c2coc3cc(O)ccc3c2=O)c(OC)n1`, for which the result in series [1] was inactive.
For the compound `COc1ccc([C@@H]2CC(=O)c3c(O)cc(O)cc3O2)cc1O`, the fold change (FC) in series [2] worked out at 1.9; in series [3] it was 2; in series [1] it was 3.8.
Regarding `O=c1c(-c2cc(O)cc(O)c2)coc2cc(O)ccc12`, in series [1], the fold change (FC) came out at 7.4.
Turning to `O=c1c(-c2ccc3c(c2)OCO3)coc2cc(OC3CCCCO3)ccc12` (stereo unspecified), the fold change (FC) in series [1] amounted to 9.4.
Regarding `O=c1c(-c2ccc(O)cc2)coc2cc(O)cc(O)c12`, the fold change (FC) in series [1] is 3.4.
As to `O=c1c(-c2ccc3c(c2)OCCO3)coc2cc(O)ccc12`, the fold change (FC) in series [1] is 11.3.
